Data as given in article PMC5689172 (Biochemistry and Biophysics Reports, 2016).

How the values were obtained:
S. aureus ATCC 25923 = assay: Antimicrobial activity, agar dilution method; assay type: cell-based; conditions: Staphylococcus aureus, ATCC25923
How it was run: (§1)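 Test compound in DMSO, mixed with Mueller–Hinton broth, two-fold serially diluted, and incorporated into MH agar at final 0.25–256 μg/mL. Agar with 0.5% DMSO served as reagent control. Organisms were grown overnight in MH broth at 37 °C, diluted in normal saline to 0.5 McFarland (1.5×10⁸ CFU/mL), and inoculated onto plates. Plates were incubated at 37 °C for 24–48 h, then MIC was recorded.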

S. aureus ATCC 29213 = assay: Antimicrobial activity, agar dilution method; assay type: cell-based; conditions: Staphylococcus aureus, ATCC29213
How it was run: as §1

[1] = system: S. epidermidis ATCC 12228; assay: Antimicrobial activity, agar dilution method; assay type: cell-based; conditions: Staphylococcus epidermidis, ATCC12228
How it was run: as §1

M. luteus ATCC 10240 = assay: Antimicrobial activity, agar dilution method; assay type: cell-based; conditions: Micrococcus luteus, ATCC10240
How it was run: as §1

E. faecalis ATCC 29212 = assay: Antimicrobial activity, agar dilution method; assay type: cell-based; conditions: Enterococcus faecalis, ATCC29212
How it was run: as §1

E. faecalis ATCC 33186 = assay: Antimicrobial activity, agar dilution method; assay type: cell-based; conditions: Enterococcus faecalis, ATCC33186
How it was run: as §1

[2] = system: C. diphtheriae NCTC 10356; assay: Antimicrobial activity, agar dilution method; assay type: cell-based; conditions: Corynebacterium diphtheriae, NCTC10356
How it was run: as §1

B. subtilis ATCC 6633 = assay: Antimicrobial activity, agar dilution method; assay type: cell-based; conditions: Bacillus subtilis, ATCC6633
How it was run: as §1

B. cereus = assay: Antimicrobial activity, agar dilution method; assay type: cell-based; conditions: Bacillus cereus
How it was run: as §1

L. monocytogenes = assay: Antimicrobial activity, agar dilution method; assay type: cell-based; conditions: Listeria monocytogenes
How it was run: as §1

E. coli ATCC 25922 = assay: Antimicrobial activity, agar dilution method; assay type: cell-based; conditions: Escherichia coli, ATCC25922
How it was run: as §1

[3] = system: K. pneumoniae ATCC 700603; assay: Antimicrobial activity, agar dilution method; assay type: cell-based; conditions: Klebsiella pneumoniae, ATCC700603
How it was run: as §1

S. marcescens ATCC 8100 = assay: Antimicrobial activity, agar dilution method; assay type: cell-based; conditions: Serratia marcescens, ATCC8100
How it was run: as §1

[4] = system: S. Typhimurium ATCC 13311; assay: Antimicrobial activity, agar dilution method; assay type: cell-based; conditions: Salmonella enterica, ATCC13311|TYPHIMURIUM
How it was run: as §1

[5] = system: S. Choleraesuis ATCC 10708; assay: Antimicrobial activity, agar dilution method; assay type: cell-based; conditions: Salmonella enterica, ATCC10708|CHOLERAESUIS
How it was run: as §1

S. Enteritidis = assay: Antimicrobial activity, agar dilution method; assay type: cell-based; conditions: Salmonella enterica
How it was run: as §1

S. dysenteriae = assay: Antimicrobial activity, agar dilution method; assay type: cell-based; conditions: Shigella dysenteriae
How it was run: as §1

M. morganii = assay: Antimicrobial activity, agar dilution method; assay type: cell-based; conditions: Morganella morganii
How it was run: as §1

C. freundii = assay: Antimicrobial activity, agar dilution method; assay type: cell-based; conditions: Citrobacter freundii
How it was run: as §1

P. shigelloides = assay: Antimicrobial activity, agar dilution method; assay type: cell-based; conditions: Plesiomonas shigelloides, P. shigelloides; agar dilution
A. hydrophila = assay: Antimicrobial activity, agar dilution method; assay type: cell-based; conditions: Aeromonas hydrophila
How it was run: as §1

P. aeruginosa ATCC 27853 = assay: Antimicrobial activity, agar dilution method; assay type: cell-based, Pseudomonas aeruginosa; conditions: Pseudomonas aeruginosa, ATCC27853
How it was run: as §1

P. stutzeri ATCC 17587 = assay: Antimicrobial activity, agar dilution method; assay type: cell-based, Pseudomonas stutzeri; conditions: Stutzerimonas stutzeri, ATCC17587
How it was run: as §1

[6] = system: S. putrefaciens ATCC 8071; assay: Antimicrobial activity, agar dilution method; assay type: cell-based; conditions: Shewanella putrefaciens, ATCC8071
How it was run: as §1

[7] = system: A. xylosoxidans ATCC 27061; assay: Antimicrobial activity, agar dilution method; assay type: cell-based; conditions: Achromobacter xylosoxidans, ATCC27061
How it was run: as §1

C. albicans ATCC 90028 = assay: Antimicrobial activity, agar dilution method; assay type: cell-based; conditions: Candida albicans, ATCC90028
How it was run: as §1

S. cerevisiae ATCC 2601 = assay: Antimicrobial activity, agar dilution method; assay type: cell-based; conditions: Saccharomyces cerevisiae, ATCC2601
How it was run: as §1

Gram-negative bacteria = assay: Antimicrobial activity, agar dilution method, summarised over the group; assay type: cell-based
How it was run: as §1

diploid fungi and yeast = assay: as above; assay type: cell-based, Candida albicans; conditions: Saccharomyces cerevisiae, ATCC2601|ATCC90028
How it was run: as §1

[8] = Antioxidant activity, DPPH radical scavenging assay; assay type: biochemical; conditions: read-out: RSA IC50, 30 min, 517 nm
How it was run: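 Sample solution (test compound, 1 mg/mL in DMSO) was mixed with 0.1 mM DPPH in methanol and kept 30 min in the dark. Absorbance was read at 517 nm. Radical scavenging activity (%) = [1 − Abs(sample)/Abs(control)] × 100. α-Tocopherol was the positive control.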

Cytotoxicity, MTT assay = assay type: cell-based; conditions: human, MRC-5 cells (normal embryonic lung cell line)
Gram-positive bacteria = assay: Antimicrobial activity, agar dilution method, summarised over the group; assay type: cell-based
How it was run: as §1

Nc1ccc(O)c2ncccc12 [5-amino-8HQ (8), 5-Amino-8-hydroxyquinoline]
275 µM: MIC (S. aureus ATCC 25923) | MIC (S. aureus ATCC 29213) | MIC [1] | MIC (M. luteus ATCC 10240) | MIC (B. subtilis ATCC 6633) | MIC (B. cereus) | MIC (L. monocytogenes) | MIC (A. hydrophila)
22.1 ± 1.02 µM: IC50 at 48 h (Cytotoxicity, MTT assay)
1100 µM: MIC (E. faecalis ATCC 29212) | MIC (E. faecalis ATCC 33186) | MIC [2] | MIC (E. coli ATCC 25922) | MIC [3] | MIC (S. marcescens ATCC 8100) | MIC [4] | MIC [5] | MIC (S. Enteritidis) | MIC (S. dysenteriae) | MIC (M. morganii) | MIC (C. freundii) | MIC (P. shigelloides) | MIC (P. aeruginosa ATCC 27853) | MIC (P. stutzeri ATCC 17587) | MIC [6] | MIC (C. albicans ATCC 90028) | MIC (S. cerevisiae ATCC 2601) | MIC (Gram-negative bacteria)
≥ 645 µM: MIC (diploid fungi and yeast)
549 µM: MIC [7]
8.71 µM: IC50 [8]

Oc1c(I)cc(Cl)c2cccnc12 [CQ (6), clioquinol]
838 µM: MIC [4] | MIC (S. dysenteriae) | MIC (M. morganii)
105 µM: MIC (S. Enteritidis) | MIC (P. stutzeri ATCC 17587)
76.17 ± 0.23 µM: IC50 at 48 h (Cytotoxicity, MTT assay)
366 µM: IC50 [8]
> 838 µM: MIC [3] | MIC [5] | MIC (P. aeruginosa ATCC 27853)
26.2 µM: MIC (S. aureus ATCC 25923) | MIC (S. aureus ATCC 29213) | MIC [1] | MIC (M. luteus ATCC 10240) | MIC (E. faecalis ATCC 29212) | MIC (E. faecalis ATCC 33186) | MIC [2] | MIC (B. subtilis ATCC 6633) | MIC (B. cereus) | MIC (L. monocytogenes) | MIC (E. coli ATCC 25922) | MIC (S. marcescens ATCC 8100) | MIC (P. shigelloides) | MIC (A. hydrophila) | MIC [6] | MIC [7] | MIC (C. albicans ATCC 90028) | MIC (S. cerevisiae ATCC 2601) | MIC (Gram-positive bacteria)
419 µM: MIC (C. freundii)

Oc1ccc(Cl)c2cccnc12 [Cloxyquin (3), cloxyquin]
1050 µM: IC50 [8]
178 µM: MIC [4] | MIC (S. Enteritidis) | MIC (S. dysenteriae) | MIC (M. morganii) | MIC (C. freundii) | MIC (P. stutzeri ATCC 17587) | MIC [6] | MIC (C. albicans ATCC 90028)
11.1 µM: MIC (P. shigelloides)
81.7 ± 0.96 µM: IC50 at 48 h (Cytotoxicity, MTT assay)
89.1 µM: MIC (S. aureus ATCC 25923) | MIC (S. aureus ATCC 29213) | MIC (E. faecalis ATCC 29212) | MIC (E. faecalis ATCC 33186) | MIC (E. coli ATCC 25922) | MIC (S. marcescens ATCC 8100) | MIC [7] | MIC (S. cerevisiae ATCC 2601)
713 µM: MIC [3] | MIC [5]
5.57 to 89.1 µM: MIC (Gram-positive bacteria)
44.5 µM: MIC (B. cereus) | MIC (A. hydrophila)
5.57 µM: MIC (L. monocytogenes)
22.3 µM: MIC [1] | MIC (M. luteus ATCC 10240) | MIC [2] | MIC (B. subtilis ATCC 6633)
> 1430 µM: MIC (P. aeruginosa ATCC 27853)
